Here are results for 10 compounds from ChEMBL document CHEMBL1131568, “Intensely potent doxorubicin analogues: structure-activity relationship” (J Med Chem, 1998).

Assay [1] in a line: Compound was tested for the drug concentration that inhibited cell growth by 50% compared to un treated control cultures of CA 755 cells(murine carcinoma 755 cells). In kind it is functional, Mus musculus. The essentials:
(§1)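 Exponentially growing cells, seeded at 1.5×10^4 cells/mL in McCoy's 5A with 10% FCS, exposed to drug over 2×10^-5 to 2×10^-12 M for 6 days at 37 °C. Cells fixed in 10% formaldehyde, stained with 0.1% crystal violet, and counted by inverted phase-contrast microscopy. IC50 taken from dose-response curves of surviving fraction versus untreated controls; mean of duplicates.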

Assay [2] concerns CHO. Put plainly: Drug concentration that inhibit cell growth by 50% compared to un treated control cultures of CHO cells (for 6 days at 37 degree Centigrade). The conditions noted are these: Cricetulus griseus, 144 h. In kind it is functional, cell-based. The essentials:
as §1

Assay [3] deals with CHO. Put plainly: Compound was tested for the drug concentration that inhibited cell growth by 50% compared to un treated control cultures of CHO /DOX cell line. In kind it is functional, cell-based. The conditions noted are these: Cricetulus griseus. Summed up: as §1
Assay [4] is filed under the species Mus musculus. The assay can be described thus: Compound was tested for the drug concentration that inhibited cell growth by 50% compared to un treated control cultures of Panc 02 cells. Type of assay: functional, cell-based. The conditions noted are these: Panc02. Summed up: as §1
A short description of assay [5]: Compound was tested for the drug concentration that inhibited cell growth by 50% compared to untreated control cultures of CA 755 cells(murine carcinoma 755 cells). In kind it is functional. The conditions noted are these: Mus musculus. Summed up: as §1
Assay [6] is filed under the species Mus musculus. The assay can be described thus: Compound was tested for the drug concentration that inhibited cell growth by 50% compared to untreated control cultures of Panc 02 cells. The conditions noted are these: Panc02. Type of assay: functional, cell-based. Summed up:
as §1

As to `COc1cccc2c1C(=O)c1c(O)c3c(c(O)c1C2=O)CC(O)(C(=O)CO)CC3OC1CC(NCCC(C)(C)C(OC(C)=O)OC(C)=O)C(O)C(C)O1` (stereo not given), the IC50 – broadly, the concentration that inhibits the measured activity by half – in assay [1] is 90 nM; with CHO [2], 120 nM; in the assay on CHO [3], 290 nM; in the assay listed under Mus musculus [4], 95 nM.

Take `COc1cccc2c1C(=O)c1c(O)c3c(c(O)c1C2=O)CC(O)(C(=O)CO)CC3OC1CC(NCCCOCCC(OC(C)=O)OC(C)=O)C(O)C(C)O1` (stereo not given): the half-maximal inhibitory concentration (IC50) in assay [1] came to 90 nM; with CHO [2], 100 nM; in the assay on CHO [3], 210 nM; in the assay listed under Mus musculus [4], 80 nM.

`COc1cccc2c1C(=O)c1c(O)c3c(c(O)c1C2=O)CC(O)(C(=O)CO)CC3OC1CC(NCCCCCC(OC(C)=O)OC(C)=O)C(O)C(C)O1` (stereo not given): the 50% inhibitory concentration (IC50) in assay [1] was determined as 3.1 nM; in the assay on CHO [2] it was 26 nM; in the assay on CHO [3] it was 13 nM; in the assay listed under Mus musculus [4], 14 nM.

On to `COc1cccc2c1C(=O)c1c(O)c3c(c(O)c1C2=O)CC(O)(C(=O)CO)CC3OC1CC(N(C)CCCCC(OC(C)=O)OC(C)=O)C(O)C(C)O1` (stereo not given), for which the IC50 in assay [1] amounted to 130 nM; with CHO [2], 65 nM; in the assay on CHO [3], 185 nM; in the assay listed under Mus musculus [4], 140 nM.

Regarding `COc1cccc2c1C(=O)c1c(O)c3c(c(O)c1C2=O)CC(O)(C(=O)CO)CC3OC1CC(NCCOCCC(OC(C)=O)OC(C)=O)C(O)C(C)O1` (stereo not given), the IC50 with CHO [2] turned out to be 55 nM; with CHO [3] it was 96 nM; in the assay filed under Mus musculus [4] it was 60 nM.

Take `COc1cccc2c1C(=O)c1c(O)c3c(c(O)c1C2=O)CC(O)(C(=O)CO)CC3OC1CC(NCCCCCCCC(OC(C)=O)OC(C)=O)C(O)C(C)O1` (stereo not given): the IC50 in assay [1] was 14 nM; with CHO [2], 250 nM; in the assay on CHO [3], 170 nM; in the assay listed under Mus musculus [4], 110 nM.

Consider `CCCCCNC1CC(OC2CC(O)(C(=O)CO)Cc3c(O)c4c(c(O)c32)C(=O)c2c(OC)cccc2C4=O)OC(C)C1O` (stereo not given), for which the values for the IC50 (in assay [1]; in the assay filed under Mus musculus [4]) were 33 nM and 100 nM, respectively.

Consider `COc1cccc2c1C(=O)c1c(O)c3c(c(O)c1C2=O)CC(O)(C(=O)CO)CC3OC1CC(NCCCC(=O)O)C(O)C(C)O1` (stereo not given), for which the half-maximal inhibitory concentration (IC50) amounted to 150 nM in assay [1], 203 nM with CHO [2], 950 nM with CHO [3] and 240 nM in the assay listed under Mus musculus [4].

`COc1cccc2c1C(=O)c1c(O)c3c(c(O)c1C2=O)CC(O)(C(=O)CO)CC3OC1CC(NCCCCCOC(C)=O)C(O)C(C)O1` (stereo not given): the half-maximal inhibitory concentration (IC50) is 140 nM in assay [1], 83 nM in the assay with CHO [2], 350 nM with CHO [3] and 67 nM in the assay filed under Mus musculus [4].

Take `COc1cccc2c1C(=O)c1c(O)c3c(c(O)c1C2=O)C[C@@](O)(C(=O)CO)C[C@@H]3O[C@H]1C[C@H](N)[C@H](O)[C@H](C)O1` [DOXORUBICIN]: the IC50 in assay [5] turned out to be 14 nM; in the assay filed under Mus musculus [6] it was 65 nM.
